Data reported in ChEMBL document CHEMBL1144008, “Synthesis, nitric oxide release, and anti-leukemic activity of glutathione-activated nitric oxide prodrugs: Structural analogues of PABA/NO, an anti-cancer lead compound” (Bioorg Med Chem, 2008).

Columns and labels:
[1] = Nitric oxide release at 100 to 150 nM in pH7.4 in presence of GSH; assay type: functional
How it was run: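 Performed in 0.1 M pH 7.4 phosphate buffer with 1 mM GSH, sparged with inert gas until detector baseline was steady. Prodrug stock injected to final 100–150 nM. NO release followed at 37 °C. Area under the release curve integrated to give mol NO released per mol compound.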

[2] = system: HL-60; experiment: Antiproliferative activity against human HL60 cells by MTS assay; assay type: functional, cell-based
How it was run: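 HL-60 human myeloid leukemia cells grown in RPMI 1640 with 10% FBS, 37 °C, 5% CO2. Seeded 10,000 cells/100 µL; compounds (DMSO stocks serially diluted in PBS, final DMSO 0.5%) added 24 h after plating. Viable cells read by MTS after 3 days. IC50 from nonlinear fit of absorbance vs concentration to a Hill-slope equation.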

| SMILES | Activity [1] | IC50 [2] |
| --- | --- | --- |
| CN(C)/[N+]([O-])=N/Oc1cc(OC(=O)c2ccc(N)cc2)c([N+](=O)[O-])cc1[N+](=O)[O-] | 63% | 13 µM |
| CC(=O)Nc1ccc(S(=O)(=O)Oc2cc(O/N=[N+](\[O-])N(C)C)c([N+](=O)[O-])cc2[N+](=O)[O-])cc1 | 96% | 3.9 µM |
| CCN(C(=O)c1ccccc1)c1cc(O/N=[N+](\[O-])N(C)C)c([N+](=O)[O-])cc1[N+](=O)[O-] | 100% | 1.4 µM |
| CN(C)/[N+]([O-])=N/Oc1cc(Nc2ccc(CO)cc2)c([N+](=O)[O-])cc1[N+](=O)[O-] | 100% | 6.8 µM |
| CN(C)/[N+]([O-])=N/Oc1cc(OC(=O)c2ccccc2)c([N+](=O)[O-])cc1[N+](=O)[O-] | 15% | > 25 µM |
| CC(=O)Oc1ccccc1C(=O)Oc1cc(O/N=[N+](\[O-])N(C)C)c([N+](=O)[O-])cc1[N+](=O)[O-] | 7% | > 25 µM |
| CN(C)/[N+]([O-])=N/Oc1cc(OC(=O)c2cccnc2)c([N+](=O)[O-])cc1[N+](=O)[O-] | 4% | > 25 µM |
| CC(C)Cc1ccc(C(C)C(=O)Oc2cc(O/N=[N+](\[O-])N(C)C)c([N+](=O)[O-])cc2[N+](=O)[O-])cc1 (stereo not given) | 0% | > 25 µM |
| CNc1ccc(C(=O)Oc2cc(O/N=[N+](\[O-])N(C)C)c([N+](=O)[O-])cc2[N+](=O)[O-])cc1 | 73% | 3.9 µM |
| CC(=O)Nc1ccc(Oc2cc(O/N=[N+](\[O-])N(C)C)c([N+](=O)[O-])cc2[N+](=O)[O-])cc1 | 93% | 2.3 µM |
| CN(C)/[N+]([O-])=N\Oc1cc(O)c([N+](=O)[O-])cc1[N+](=O)[O-] | 0% | > 25 µM |
| CN(C)c1ccc(C(=O)Oc2cc(O/N=[N+](\[O-])N(C)C)c([N+](=O)[O-])cc2[N+](=O)[O-])cc1 | 30% | > 25 µM |
| CN(C(=O)c1ccccc1)c1cc(O/N=[N+](\[O-])N(C)C)c([N+](=O)[O-])cc1[N+](=O)[O-] | 99% | 1.6 µM |
| CC(=O)Nc1ccc(C(=O)Oc2cc(O/N=[N+](\[O-])N(C)C)c([N+](=O)[O-])cc2[N+](=O)[O-])cc1 | 20% | 22 µM |
| COc1ccc2cc(C(C)C(=O)Oc3cc(O/N=[N+](\[O-])N(C)C)c([N+](=O)[O-])cc3[N+](=O)[O-])ccc2c1 (stereo not given) | 5% | > 25 µM |
